Assays:
[1] = biological target: T1, Tyrosine-protein kinase receptor TYRO3 (Homo sapiens, UniProt Q06418); experiment: Inhibition of Tyro3 using EFPIYDFLPAKKK-CONH2 as substrate after 180 mins by microfluid capillary electrophoresis assay
T1 sequence (Q06418 whole entry): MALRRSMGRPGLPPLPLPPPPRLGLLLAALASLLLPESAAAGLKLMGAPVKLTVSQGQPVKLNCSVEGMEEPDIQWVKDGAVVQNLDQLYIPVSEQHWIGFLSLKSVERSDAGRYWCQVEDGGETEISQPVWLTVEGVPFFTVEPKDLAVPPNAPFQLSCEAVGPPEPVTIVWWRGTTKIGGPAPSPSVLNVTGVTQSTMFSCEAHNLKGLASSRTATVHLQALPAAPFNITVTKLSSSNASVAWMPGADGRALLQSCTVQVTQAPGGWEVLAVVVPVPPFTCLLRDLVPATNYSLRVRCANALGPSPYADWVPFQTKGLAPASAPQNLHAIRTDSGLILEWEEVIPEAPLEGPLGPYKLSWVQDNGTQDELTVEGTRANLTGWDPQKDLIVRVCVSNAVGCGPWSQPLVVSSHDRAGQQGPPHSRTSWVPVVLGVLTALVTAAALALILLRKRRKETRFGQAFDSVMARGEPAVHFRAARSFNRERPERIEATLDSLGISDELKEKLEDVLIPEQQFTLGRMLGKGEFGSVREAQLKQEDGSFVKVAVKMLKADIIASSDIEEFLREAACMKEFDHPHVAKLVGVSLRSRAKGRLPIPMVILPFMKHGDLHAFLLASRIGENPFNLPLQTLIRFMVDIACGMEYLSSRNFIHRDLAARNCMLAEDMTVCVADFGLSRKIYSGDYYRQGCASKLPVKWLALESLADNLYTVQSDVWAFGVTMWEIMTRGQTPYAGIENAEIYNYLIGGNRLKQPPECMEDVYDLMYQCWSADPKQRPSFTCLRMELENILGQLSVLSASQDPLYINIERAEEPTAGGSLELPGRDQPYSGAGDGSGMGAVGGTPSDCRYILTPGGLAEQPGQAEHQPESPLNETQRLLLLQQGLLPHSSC

[2] = biological target: T2, Tyrosine-protein kinase receptor UFO (Homo sapiens, UniProt P30530); experiment: Inhibition of Axl using KKKKEEIYFFF-CONH2 as substrate after 180 mins by microfluid capillary electrophoresis assay
T2 sequence (P30530 whole entry): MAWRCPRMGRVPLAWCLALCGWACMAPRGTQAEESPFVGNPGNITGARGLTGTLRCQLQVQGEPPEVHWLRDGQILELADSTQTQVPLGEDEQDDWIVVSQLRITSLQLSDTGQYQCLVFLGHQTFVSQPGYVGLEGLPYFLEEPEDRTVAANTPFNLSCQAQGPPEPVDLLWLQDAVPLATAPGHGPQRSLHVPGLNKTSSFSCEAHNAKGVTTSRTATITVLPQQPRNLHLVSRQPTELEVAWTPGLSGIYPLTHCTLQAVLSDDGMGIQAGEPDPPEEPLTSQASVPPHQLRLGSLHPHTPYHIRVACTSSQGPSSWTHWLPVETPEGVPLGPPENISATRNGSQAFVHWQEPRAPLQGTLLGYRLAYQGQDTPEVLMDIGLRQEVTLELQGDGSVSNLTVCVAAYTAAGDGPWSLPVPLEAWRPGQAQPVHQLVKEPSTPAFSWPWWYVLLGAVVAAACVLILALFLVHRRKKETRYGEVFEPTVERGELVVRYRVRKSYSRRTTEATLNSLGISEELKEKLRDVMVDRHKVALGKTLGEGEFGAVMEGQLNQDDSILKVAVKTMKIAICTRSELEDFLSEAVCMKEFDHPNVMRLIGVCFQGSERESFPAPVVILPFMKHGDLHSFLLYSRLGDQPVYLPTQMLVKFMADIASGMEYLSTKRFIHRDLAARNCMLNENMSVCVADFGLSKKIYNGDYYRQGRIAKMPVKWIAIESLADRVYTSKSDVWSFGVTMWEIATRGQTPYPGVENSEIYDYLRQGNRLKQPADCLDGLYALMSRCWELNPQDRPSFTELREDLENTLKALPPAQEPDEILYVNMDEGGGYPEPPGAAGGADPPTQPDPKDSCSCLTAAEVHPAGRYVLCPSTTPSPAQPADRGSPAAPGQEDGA

Mus musculus [3] = experiment: Oral bioavailability in Swiss mouse at 3 mg/kg; assay type: ADME, organism-based; conditions: in vivo
[4] = biological target: Receptor-type tyrosine-protein kinase FLT3 (Homo sapiens) (UniProt P36888); experiment: Inhibition of FLT3 at 10 times IC50 concentration after 90 mins in presence of ATP
Summary of the method: (§1)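 Single-concentration screen across a kinase panel spanning the main kinase families, the TAM family and the related MET family. Each sample was run in duplicate, and the read-out was percent inhibition of kinase activity.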

[5] = biological target: Proto-oncogene tyrosine-protein kinase receptor Ret (Homo sapiens) (UniProt P07949); experiment: Inhibition of Ret at 10 times IC50 concentration after 90 mins in presence of ATP; summary of the method: as §1
[6] = tested on: Proto-oncogene tyrosine-protein kinase receptor Ret (Homo sapiens), P07949 [Y791F]; experiment: Inhibition of Ret Y791F mutant at 10 times IC50 concentration after 90 mins in presence of ATP; summary of the method: as §1
Mus musculus [7] = experiment: Volume of distribution at steady state in Swiss mouse at 3 mg/kg, iv; assay type: ADME, organism-based; set-up: dose 3 mg/kg, route intravenous; conditions: in vivo
[8] = biological target: MAP kinase-activated protein kinase 2 (Homo sapiens) (UniProt P49137); experiment: Inhibition of MAPKAPK2 at 10 times IC50 concentration after 90 mins in presence of ATP; summary of the method: as §1
[9] = biological target: T3, Tyrosine-protein kinase Mer (Homo sapiens, UniProt Q12866); experiment: Inhibition of Mer expressed in Escherichia coli BL21 (DE3) cells using EFPIYDFLPAKKK-CONH2 as substrate after 180 mins by microfluid capillary electrophoresis assay
T3 sequence (Q12866 whole entry): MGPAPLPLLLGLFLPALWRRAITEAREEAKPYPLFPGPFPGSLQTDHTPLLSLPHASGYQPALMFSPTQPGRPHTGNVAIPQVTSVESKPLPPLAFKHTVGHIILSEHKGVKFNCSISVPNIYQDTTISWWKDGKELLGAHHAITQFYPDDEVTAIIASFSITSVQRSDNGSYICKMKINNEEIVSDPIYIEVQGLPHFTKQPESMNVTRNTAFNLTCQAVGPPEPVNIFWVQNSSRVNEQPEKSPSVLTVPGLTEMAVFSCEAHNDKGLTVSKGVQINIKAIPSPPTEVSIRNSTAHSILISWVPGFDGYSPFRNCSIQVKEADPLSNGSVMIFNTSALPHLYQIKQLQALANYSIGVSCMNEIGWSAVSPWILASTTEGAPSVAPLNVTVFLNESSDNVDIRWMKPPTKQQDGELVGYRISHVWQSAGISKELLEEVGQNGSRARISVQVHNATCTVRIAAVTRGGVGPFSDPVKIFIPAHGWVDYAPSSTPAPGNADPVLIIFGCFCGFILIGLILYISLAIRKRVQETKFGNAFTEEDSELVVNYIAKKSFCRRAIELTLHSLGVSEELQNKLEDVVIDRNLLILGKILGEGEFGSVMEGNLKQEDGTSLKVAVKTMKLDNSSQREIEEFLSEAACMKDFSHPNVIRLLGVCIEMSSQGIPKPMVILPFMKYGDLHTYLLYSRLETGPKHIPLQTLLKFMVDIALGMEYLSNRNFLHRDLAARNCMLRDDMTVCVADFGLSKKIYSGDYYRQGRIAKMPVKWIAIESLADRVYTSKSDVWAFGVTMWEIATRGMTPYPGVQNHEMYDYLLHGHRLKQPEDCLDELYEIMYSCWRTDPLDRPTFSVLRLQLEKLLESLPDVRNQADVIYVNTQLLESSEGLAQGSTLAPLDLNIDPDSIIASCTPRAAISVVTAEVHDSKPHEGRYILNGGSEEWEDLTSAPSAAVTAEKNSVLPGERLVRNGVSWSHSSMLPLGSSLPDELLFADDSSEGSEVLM

Chain of MAP kinase-activated protein kinase 2 (Homo sapiens) (P49137 whole entry, looked up): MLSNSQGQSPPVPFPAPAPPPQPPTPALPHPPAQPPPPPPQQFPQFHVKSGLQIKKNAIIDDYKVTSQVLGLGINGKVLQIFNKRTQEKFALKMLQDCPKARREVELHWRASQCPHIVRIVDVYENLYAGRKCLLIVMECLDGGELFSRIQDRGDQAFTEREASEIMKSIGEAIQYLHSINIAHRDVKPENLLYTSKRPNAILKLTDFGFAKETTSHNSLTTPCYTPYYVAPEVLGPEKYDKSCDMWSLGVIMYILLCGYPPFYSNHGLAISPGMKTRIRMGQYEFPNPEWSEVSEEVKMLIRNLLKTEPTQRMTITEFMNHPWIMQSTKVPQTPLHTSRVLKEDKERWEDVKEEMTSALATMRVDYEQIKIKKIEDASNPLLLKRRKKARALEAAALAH
Chain of Proto-oncogene tyrosine-protein kinase receptor Ret (Homo sapiens), P07949 [Y791F] (P07949 whole entry Y791F): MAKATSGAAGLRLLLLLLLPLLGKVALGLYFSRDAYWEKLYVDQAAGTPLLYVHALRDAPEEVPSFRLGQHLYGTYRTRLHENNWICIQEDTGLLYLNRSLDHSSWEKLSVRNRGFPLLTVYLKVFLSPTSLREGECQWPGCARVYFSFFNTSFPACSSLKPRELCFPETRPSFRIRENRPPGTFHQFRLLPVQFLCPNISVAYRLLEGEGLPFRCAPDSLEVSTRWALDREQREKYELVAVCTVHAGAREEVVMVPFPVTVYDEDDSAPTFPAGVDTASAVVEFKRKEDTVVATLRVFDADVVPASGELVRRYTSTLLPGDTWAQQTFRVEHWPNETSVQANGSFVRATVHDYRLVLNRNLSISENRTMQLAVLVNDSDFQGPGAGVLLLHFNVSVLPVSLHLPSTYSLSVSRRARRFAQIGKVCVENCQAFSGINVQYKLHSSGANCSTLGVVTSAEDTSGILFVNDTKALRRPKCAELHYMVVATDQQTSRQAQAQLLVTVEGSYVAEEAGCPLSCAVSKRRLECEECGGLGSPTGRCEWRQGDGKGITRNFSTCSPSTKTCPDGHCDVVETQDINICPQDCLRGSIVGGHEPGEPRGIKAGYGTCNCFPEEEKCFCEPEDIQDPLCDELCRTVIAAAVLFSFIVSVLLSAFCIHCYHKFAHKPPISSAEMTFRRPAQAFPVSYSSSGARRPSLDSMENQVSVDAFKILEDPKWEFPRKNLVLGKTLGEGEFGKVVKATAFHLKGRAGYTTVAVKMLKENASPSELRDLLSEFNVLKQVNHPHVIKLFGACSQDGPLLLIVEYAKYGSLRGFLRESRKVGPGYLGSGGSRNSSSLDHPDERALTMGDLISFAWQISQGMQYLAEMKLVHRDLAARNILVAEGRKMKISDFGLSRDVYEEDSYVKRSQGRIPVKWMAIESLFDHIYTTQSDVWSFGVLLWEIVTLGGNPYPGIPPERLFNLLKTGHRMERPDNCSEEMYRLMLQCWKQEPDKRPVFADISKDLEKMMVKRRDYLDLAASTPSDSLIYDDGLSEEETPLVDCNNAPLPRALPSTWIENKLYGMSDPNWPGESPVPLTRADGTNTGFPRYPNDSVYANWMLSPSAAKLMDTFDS
Chain of Receptor-type tyrosine-protein kinase FLT3 (Homo sapiens) (P36888 whole entry): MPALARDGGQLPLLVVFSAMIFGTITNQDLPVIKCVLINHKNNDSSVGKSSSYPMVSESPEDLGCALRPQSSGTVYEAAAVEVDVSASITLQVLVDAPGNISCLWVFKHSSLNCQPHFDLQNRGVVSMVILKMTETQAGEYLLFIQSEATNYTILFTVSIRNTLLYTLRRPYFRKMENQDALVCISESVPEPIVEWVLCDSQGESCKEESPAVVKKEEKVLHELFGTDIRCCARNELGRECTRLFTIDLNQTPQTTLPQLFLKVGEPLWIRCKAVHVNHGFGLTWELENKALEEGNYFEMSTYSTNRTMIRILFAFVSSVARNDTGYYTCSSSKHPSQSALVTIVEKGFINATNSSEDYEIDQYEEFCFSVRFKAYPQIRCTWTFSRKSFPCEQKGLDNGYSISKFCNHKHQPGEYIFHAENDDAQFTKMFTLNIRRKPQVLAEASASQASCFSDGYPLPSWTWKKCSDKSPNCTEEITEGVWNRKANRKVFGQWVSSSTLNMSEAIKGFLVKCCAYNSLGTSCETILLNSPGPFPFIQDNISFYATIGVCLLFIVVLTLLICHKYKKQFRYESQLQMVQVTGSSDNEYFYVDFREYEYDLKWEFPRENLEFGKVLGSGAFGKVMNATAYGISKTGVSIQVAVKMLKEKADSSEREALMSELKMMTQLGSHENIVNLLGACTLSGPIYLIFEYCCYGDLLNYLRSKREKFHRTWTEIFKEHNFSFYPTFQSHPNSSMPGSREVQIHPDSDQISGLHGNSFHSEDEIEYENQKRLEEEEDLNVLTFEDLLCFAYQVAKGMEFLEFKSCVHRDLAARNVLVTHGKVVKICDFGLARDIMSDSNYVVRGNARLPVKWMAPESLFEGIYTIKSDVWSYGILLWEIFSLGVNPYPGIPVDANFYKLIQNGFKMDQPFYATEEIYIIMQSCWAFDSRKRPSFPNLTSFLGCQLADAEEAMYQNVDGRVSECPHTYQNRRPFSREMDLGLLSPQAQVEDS
Chain of Proto-oncogene tyrosine-protein kinase receptor Ret (Homo sapiens) (P07949 whole entry): as the sequence (P07949 whole entry Y791F) above, with F791Y counted along it

SMILES	inhibition [4] [%]	inhibition [5] [%]	inhibition [6] [%]	inhibition [8] [%]	IC50 [1] [µM]	IC50 [2] [µM]	further results
CNc1ncc2c(C(C)C)nn(C[C@@H]3CCCN3)c2n1	–	–	–	–	> 30	> 30	–
CNc1ncc2c(C(C)C)nn(CC3CCNCC3)c2n1	–	–	–	–	> 30	> 30	–
CC(C)n1cnc2c(Nc3cccc(Cl)c3)nc(NCCO)nc21	–	–	–	–	–	–	IC50 [9]: 11 µM

Continued, in another order:

inhibition [4] [%]	inhibition [5] [%]	inhibition [6] [%]	inhibition [8] [%]	SMILES	IC50 [1] [µM]	IC50 [2] [µM]	further results
82	59	56	92	CCCCNc1ncc2c(-c3ccc(F)cc3)nn(C[C@H]3CC[C@H](N)CC3)c2n1 [PYRAZOLOPYRIMIDINE]	–	–	F (Mus musculus [3]): 57%; Vdss (Mus musculus [7]): 5.83 L/kg
82	79	67	94	N[C@H]1CC[C@H](Cn2nc(-c3ccc(N4CCNCC4)cc3)c3cnc(NCCCc4ccccc4)nc32)CC1	–	–	–

— ChEMBL document CHEMBL2034931, “Discovery of Novel Small Molecule Mer Kinase Inhibitors for the Treatment of Pediatric Acute Lymphoblastic Leukemia” (ACS Med Chem Lett, 2012)
